Measurements from different studies.
GSK3B: Glycogen synthase kinase-3 beta (GSK3B, Homo sapiens, UniProt P49841)
PTGS2: Prostaglandin G/H synthase 2 (PTGS2, Ovis aries, UniProt P79208)
MLNR: Motilin receptor (MLNR, Homo sapiens, UniProt O43193)

`Ic1cccc2cnccc12` gave an inhibition of 26% (Protein mono-ADP-ribosyltransferase PARP11 (PARP11, Homo sapiens, UniProt Q9NR21); enzyme activity, inhibitor; 10 µM).
For `O=C(C1CCCCC1)N1CC(=O)N2CCc3ccccc3C2C1` (centres unmarked), the inhibition was 8.2% (GSK3B; enzyme activity, inhibitor, ADP detection; 100 µM).
For `O=C(CSc1nc2nccnc2c(=O)n1CCc1ccccc1)Nc1nccs1`, the inhibition was -11% (Phosphatidylinositol 4-kinase type 2-beta (PI4K2B, Homo sapiens, UniProt Q8TCG2); enzyme activity, inhibitor; 10 µM).
With `O=c1c(O[C@@H]2O[C@H](CO)[C@@H](O)[C@H](O)[C@H]2O)c(-c2ccc(O)cc2)oc2cc(O)cc(O)c12` the inhibition was 55.1% (PTGS2; enzyme activity, inhibitor, absorbance; 50 µM).
`CCN(CC)c1ccc(C2=NNC(=O)CC2C)cc1[N+](=O)[O-]` (centres unmarked) gave an inhibition of 2% (High affinity cGMP-specific 3',5'-cyclic phosphodiesterase 9A (PDE9A, Homo sapiens, UniProt O76083); enzyme activity, inhibitor; 0.1 µM).
With `Cc1[nH]c(=O)c(C#N)cc1-c1ccncc1` the inhibition was 27.6% (GSK3B; enzyme activity, inhibitor, ADP detection; 100 µM).
For `CC(=O)c1nn(CC(=O)N2C[C@H](F)C[C@H]2C(=O)Nc2cccc(Br)n2)c2ccc(-c3cnc(C)nc3)cc12`, the inhibition was 0.4% (Cathepsin G (CTSG, Homo sapiens, UniProt P08311); enzyme activity, inhibitor; 10 µM).
`C[C@@H]1O[C@@H](O[C@H]2[C@H](Oc3c(-c4ccc(O)cc4)oc4cc(O)cc(O)c4c3=O)O[C@H](CO[C@@H]3O[C@H](CO)[C@@H](O)[C@H](O)[C@H]3O)[C@@H](O)[C@@H]2O)[C@H](O)[C@H](O)[C@H]1O` has an inhibition of 57.7% (PTGS2; enzyme activity, inhibitor, absorbance; 50 µM).
`CN(C)C1CCN(CC#Cc2nn(C3CCCC3)c3nc(NCc4ccccc4)ncc23)C1` (centres unmarked) has an inhibition of 6% (Protein-tyrosine kinase 6 (PTK6, Homo sapiens, UniProt Q13882); enzyme activity, inhibitor, FRET; 10 µM).
`O=c1c(-c2ccc(O)cc2)coc2cc(O)ccc12` has an inhibition of 59.2% (GSK3B; enzyme activity, inhibitor, ADP detection; 100 µM).
For `C[C@@H]1O[C@@H](OC[C@H]2O[C@@H](O[C@H]3[C@H](Oc4c(-c5ccc(O)cc5)oc5cc(O)cc(O)c5c4=O)O[C@H](CO)[C@@H](O)[C@@H]3O)[C@H](O)[C@@H](O)[C@@H]2O)[C@H](O)[C@H](O)[C@H]1O`, the inhibition was 57.5% (PTGS2; enzyme activity, inhibitor, absorbance; 50 µM).
The inhibition of `CCc1cccc2c3c([nH]c12)C(CC)(CC(=O)O)OCC3` (centres unmarked) is reported as 40.8% (GSK3B; enzyme activity, inhibitor, ADP detection; 100 µM).
With `COc1cc(NC(C)=O)c(Cl)cc1C(=O)Nc1nccs1` the inhibition was 21.6% (MLNR; cell-free assay; 10 µM).
`CCN(c1cc(C#CCN2CCOCC2)cc(C(=O)NCc2c(C)cc(C)[nH]c2=O)c1C)[C@H]1CC[C@H](N(C)CCOC)CC1` has an inhibition of 9% (Protein arginine N-methyltransferase 8 (PRMT8, Homo sapiens, UniProt Q9NR22); enzyme activity, inhibitor; 1 µM).
`O=C(c1ccc(Cl)cc1)N(Cc1ccccc1)C1CCCCC1` has an inhibition of 47.7% (Vasopressin V1a receptor (AVPR1A, Homo sapiens, UniProt P37288); cell-free assay; 10 µM).
`COC(=O)C1=C(C#N)NC(C)=C(C(=O)OC(C)C)C1c1cccc([N+](=O)[O-])c1` (centres unmarked) has an inhibition of 25.3% (GSK3B; enzyme activity, inhibitor, ADP detection; 100 µM).
For `C[C@@H]1O[C@@H](OC[C@H]2O[C@@H](Oc3c(-c4ccc(O)cc4)oc4cc(O)cc(O)c4c3=O)[C@H](O[C@@H]3O[C@H](CO)[C@@H](O)[C@H](O)[C@H]3O)[C@@H](O)[C@@H]2O)[C@H](O)[C@H](O)[C@H]1O`, the inhibition was 53.8% (PTGS2; enzyme activity, inhibitor, absorbance; 50 µM).
With `CCN1CCN(Cc2ccc(NC(=O)c3ccc(C)c(/C=C/c4cnc5[nH]ccc5c4OC)c3)cc2C(F)(F)F)CC1` the inhibition was -33.8% (Mitogen-activated protein kinase kinase kinase 5 (MAP3K5, Homo sapiens, UniProt Q99683); target engagement in cells, inhibitor, chemoproteomics; A-375; 50 nM).
With `NC(=O)N/N=C/c1ccc([N+](=O)[O-])o1` the inhibition was 31% (GSK3B; enzyme activity, inhibitor, ADP detection; 100 µM).
For `Oc1cccc(Nc2nc(-c3ccc(F)cc3F)cs2)c1`, the inhibition was 6.5% (MLNR; cell-free assay; 10 µM).
